ChEMBL document CHEMBL5385974, “A novel BODIPY-based theranostic agent for in vivo fluorescence imaging of cerebral Aβ and ameliorating Aβ-associated disorders in Alzheimer's disease transgenic mice” (RSC Med Chem, 2024)
The source made the active and inactive calls. The rule behind the calls is not given here.

What was measured:
[1] = molecular target: T1, Amyloid-beta precursor protein (Homo sapiens, UniProt P05067); test: Binding affinity to Amyloid beta (1 to 42) aggregates (unknown origin) assessed as fluorescent intensities measured after 30 mins by fluorescence spectrometry
Method in brief: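 P14 (320 nM final, in EtOH) incubated 30 min at room temperature with 0, 2, 4, 6 or 8 μM Aβ42 aggregates. Aggregates were made by shaking 50 μM Aβ42 in 10 mM PBS pH 7.4 at 100 rpm, 37 °C, 24 h. Emission spectra recorded at 600–800 nm with excitation at 589 nm.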

[2] = molecular target: T1, Amyloid-beta precursor protein; test: Binding affinity to Amyloid beta (1 to 42) aggregates (unknown origin)
Method in brief: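 Fluorescence titration in which P14 (0–200 nM, in EtOH) was incubated with 5 μM Aβ42 aggregates for 30 min at room temperature. Read in a quartz cuvette at Ex 589 nm, Em 620 nm. Kd was obtained by nonlinear regression, one-site binding. n = 3; mean ± SD.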

[3] = test system: Cortical neurone; test: Neuroprotective effect against Amyloid-beta induced Sprague-Dawley rat primary cortical neurons assessed as cell viability after 9 days of pretreatment with Amyloid-beta followed by incubated with 1 uM compound for 24 hrs by MTT assay; assay type: functional, cell-based; details: time 9.0 day
Method in brief: (§1)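 Primary cortical neurons from newborn SD rat pups, cultured in neurobasal/B27 at 37 °C and used at day 9. Cells were exposed for 24 h to Aβ42 (1 μM final) premixed with compound at 0, 0.1, 0.25, 0.5, 1 or 5 μM final. MTT was then added for 4 h, formazan dissolved in DMSO and absorbance read at 490 nm. n = 3; mean ± SD.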

[4] = test system: Cortical neurone; test: Neuroprotective effect against Amyloid-beta induced Sprague-Dawley rat primary cortical neurons assessed as cell viability after 9 days of pretreatment with Amyloid-beta followed by incubated with 5 uM compound for 24 hrs by MTT assay; assay type: functional, cell-based; details: time 9.0 day; method in brief: as §1
[5] = molecular target: T1, Amyloid-beta precursor protein; test: Inhibition of amyloid beta 42 (unknown origin) aggregation assessed as reduction in amyloid fibrils density at 50 uM measured after 24 hrs incubation by transmission electron microscopy (TEM)
Method in brief: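 Aβ42 (50 μM in water) mixed 1:1 with water or 100 μM compound, then shaken at 100 rpm, 37 °C, 24 h. Samples were adsorbed on carbon-coated copper grids, negatively stained with 7.5% uranium formate and imaged by TEM at 120 kV.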

[6] = species: Mus musculus; test: Antialzheimer activity in 12 month old APP/PS1 transgenic cognitive impairment mouse model assessed as shortening of latencies to reaching platform treated continuously and measured after 3 months by water maze test; assay type: functional, organism-based
Method in brief: (§2)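 APP/PS1 mice and wild-type littermates given oral 10 mg kg-1 (PEG400:HS15:0.9% saline = 25:15:60) or vehicle from 9 to 12 months. Tested in an 80 × 50 cm passage water maze with one correct path. Training was 1-min free swims, with guidance to the platform on failure. After 4 trainings, wrong-path errors and latency to the platform were recorded. n = 6-10.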

[7] = molecular target: T1, Amyloid-beta precursor protein; test: Inhibition of amyloid beta 42 (unknown origin) aggregation assessed as fluorescence intensity at 0.1 equivalents measured for 24 hrs by ThT fluorescence assay
Method in brief: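 Aβ42 monomer (50 μM) incubated 24 h at 37 °C with or without compound. ThT was then added from a 15 mM solution in 50 mM glycine-NaOH, and fluorescence read at Ex 425/Em 490 nm. n = 4; mean ± SD.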

[8] = species: Mus musculus; test: Anti-alzheimer activity against transgenic mouse model assessed as decrease in amyloid beta plaques in brain hippocampus region treated continuously and measured after 3 months by ThS staining based immunofluorescence assay relative to control
[9] = test system: Cerebral cortex; test: In vivo binding affinity Amyloid beta deposits in APPswe/PSEN1dE9, APP/PS1 double transgenic mouse cerebral cortex assessed as red fluorescent spot; assay type: functional, organism-based
Method in brief: (§3)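 Frozen brain sections from perfused 12-month male APP/PS1 mice or wild-type mice. Sections were stained with ThS (10 mg mL-1), washed 3 times with 50% ethanol, then incubated with 100 μM compound for 20 min at room temperature. Confocal imaging: compound Ex 638/Em 650–700 nm, ThS Ex 488/Em 500–550 nm. n = 3.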

[10] = test system: Cortical neurone; test: Neuroprotective effect against Amyloid-beta induced Sprague-Dawley rat primary cortical neurons assessed as reversal of Amyloid beta-induced loss of MAP2 fluorescence signal at 1 uM by immunofluorescence staining based assay; assay type: functional, cell-based
Method in brief: (§4)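 Primary rat cortical neurons exposed to Aβ42 with or without compound. Cells were fixed in 4% PFA and blocked with 3% BSA/0.01% Triton X-100 for 1 h. Staining was anti-MAP2 (1:200) overnight at 4 °C, then Alexa Fluor 488 secondary (1:500) for 1 h, with DAPI nuclear counterstain. MAP2 fluorescence was quantified. n = 3.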

[11] = test system: Hippocampus; test: In vivo binding affinity Amyloid beta deposits in APPswe/PSEN1dE9, APP/PS1 double transgenic mouse hippocampus assessed as red fluorescent spot; assay type: functional, organism-based; method in brief: as §3
[12] = test system: Mus musculus; test: Anti-alzheimer activity against 5 month old 5 x FAD mouse assessed as average radiation efficiency at 30 mg/kg, po treated for 1 month; assay type: functional; details: time 1 months, 730 h
Method in brief: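 5×FAD and wild-type mice imaged by IVIS after a single intravenous injection of 2.0 mg kg-1. Imaging was done at 5 months, and again at 6 months after one month of oral treatment (30 mg kg-1) or vehicle. Ex 570 nm, Em 640 nm. Read-out is average radiation efficiency. n = 3 at 5 months, n = 4 at 6 months; mean ± SD.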

[13] = test system: Cortical neurone; test: Neuroprotective effect against Amyloid-beta induced Sprague-Dawley rat primary cortical neurons assessed as reversal of Amyloid beta-induced loss of MAP2/DAPI fluorescence signal at 1 uM by immunofluorescence staining based assay; assay type: functional, cell-based; method in brief: as §4
[14] = species: Mus musculus; test: Antialzheimer activity in 12 month old APP/PS1 transgenic cognitive impairment mouse model assessed as reduction in error time in passage water maze treated continuously and measured after 3 months by passage water maze test; assay type: functional, organism-based; method in brief: as §2
[15] = test system: Cortical neurone; test: Cytotoxicity against Sprague-Dawley rat primary cortical neurons assessed as cell viability at 0.1 to 5 uM measured after 24 hrs by MTT assay; assay type: toxicity, cell-based; details: dose 0.1-5 µM
[16] = Solubility of the compound in water; assay type: physicochemical; details: buffer
[17] = test system: Mus musculus; test: In vivo binding affinity Amyloid beta deposits in APP/PS1 transgenic mouse assessed as Increase in fluorescence intensity at 2 mg/kg, iv measured after 5 mins by IVIS Spectrum imaging based assay relative to wild type; assay type: functional, organism-based
Method in brief: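 APP/PS1 and wild-type mice, 12 months old, heads shaved and anaesthetized with 1.5% isoflurane. Injected intravenously with 2 mg kg-1 in DMSO:Cremophor EL:0.9% saline = 5:10:85. Brain fluorescence was acquired sequentially by IVIS, with circular ROI analysis at 5 min. Ex 570 nm, Em Cy5.5. n = 3.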

[18] = test system: Brain; test: In vivo binding affinity Amyloid beta deposits in wild type mouse brain by fluorescence staining assay; assay type: functional, organism-based; method in brief: as §3
[19] = species: Mus musculus; test: Anti-alzheimer activity against 12 month old APP/PS1 transgenic mouse model assessed as decrease in amyloid beta plaques in brain hippocampus region treated continuously and measured after 3 months by ThS staining based immunofluorescence assay relative to control; assay type: functional, organism-based
Method in brief: (§5)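 APP/PS1 mice dosed orally from 9 months of age for three months with 10 mg kg-1 in PEG400:HS15:0.9% saline = 25:15:60, or with vehicle alone. Wild-type mice were treated in parallel. ThS-stained plaques were counted by confocal imaging of hippocampus and cortex sections at 12 months. n = 3.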

[20] = species: Mus musculus; test: Anti-alzheimer activity against 12 month old APP/PS1 transgenic mouse model assessed as decrease in amyloid beta plaques in brain cortex region treated continuously and measured after 3 months by ThS staining based immunofluorescence assay relative to control; assay type: functional, organism-based; method in brief: as §5

T1 sequence (P05067 whole entry): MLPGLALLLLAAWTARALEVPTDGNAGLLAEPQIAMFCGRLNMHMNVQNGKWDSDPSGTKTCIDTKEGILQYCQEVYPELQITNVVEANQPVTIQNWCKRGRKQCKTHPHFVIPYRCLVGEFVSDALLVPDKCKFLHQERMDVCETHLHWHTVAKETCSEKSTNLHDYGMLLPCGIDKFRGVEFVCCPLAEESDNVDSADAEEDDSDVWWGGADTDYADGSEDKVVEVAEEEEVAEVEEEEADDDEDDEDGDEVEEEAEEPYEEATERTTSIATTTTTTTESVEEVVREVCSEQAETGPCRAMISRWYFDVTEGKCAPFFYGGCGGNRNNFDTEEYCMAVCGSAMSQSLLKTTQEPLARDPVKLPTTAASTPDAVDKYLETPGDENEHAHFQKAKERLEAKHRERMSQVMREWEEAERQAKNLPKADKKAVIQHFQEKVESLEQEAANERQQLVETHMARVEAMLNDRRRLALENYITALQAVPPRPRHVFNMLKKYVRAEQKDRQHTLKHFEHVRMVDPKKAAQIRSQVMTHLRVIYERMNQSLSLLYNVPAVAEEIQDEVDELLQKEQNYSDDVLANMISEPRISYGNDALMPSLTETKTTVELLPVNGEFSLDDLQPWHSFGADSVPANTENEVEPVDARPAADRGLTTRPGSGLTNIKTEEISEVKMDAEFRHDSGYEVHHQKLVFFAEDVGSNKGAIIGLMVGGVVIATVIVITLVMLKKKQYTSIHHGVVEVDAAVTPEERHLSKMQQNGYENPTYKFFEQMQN

Row | Kd [1] [nM] | Kd [2] [nM] | inhibition [5] | inhibition [7] | solubility [16] | Structure (SMILES) | Activity [3] | Activity [4] | Activity [6] | Activity [8] | Activity [9] | Activity [10] | Activity [11] | Activity [12] | Activity [13] | Activity [14] | Activity [15] | Activity [17] | Activity [18] | Activity [19] | Activity [20]
1 | 27 |  |  |  |  | CC1=CC(C)=[N+]2C1=C(CCCN1CCNc3ccccc31)c1c(C)cc(/C=C/c3ccc(N(C)C)s3)n1[B-]2(F)F |  |  |  |  |  |  |  |  |  |  |  |  |  |  | 
2 |  | 55 |  |  |  | Cc1cc(/C=C/c2ccc(N(C)C)s2)n2c1C=C1C=CC=[N+]1[B-]2(F)F |  |  |  |  |  |  |  |  |  |  |  |  |  |  | 
3 | 78.1 |  | Active | Dose-Dependent Effect | Soluble | CC1=CC(C)=[N+]2C1=C(CCCO)c1c(C)cc(/C=C/c3cnc(N(C)C)s3)n1[B-]2(F)F | Active | Active | Active | Active | Active | Active | Active | 5.2 10^8(p/s/cm^2/sr)/(uW/cm^2) | Active | Active | Non-Toxic | Active | inactive | Active | Active
